According to ChEMBL document CHEMBL1138990, “Diadenosine and diuridine poly(borano)phosphate analogues: synthesis, chemical and enzymatic stability, and activity at P2Y1 and P2Y2 receptors” (J Med Chem, 2006):

Tests used:
Format in all cases: functional, cell-based
P2Y purinoceptor 1 [1] = molecular target: P2Y purinoceptor 1 (Rattus norvegicus, UniProt P49651); assay: Activity against rat P2Y1-GFP transfected in HEK293 cells by intracellular calcium increase
Method in brief: (§1)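 HEK 293 cells stably expressing rat P2Y1-GFP or P2Y2-GFP (C-terminal GFP), transfected with DOTAP and selected with 1 mg/mL G418. Grown in DMEM/Ham's F12 with 10% FCS on PLL coverslips and measured after 3 days. Loaded with 2 µM Fura-2/AM for 30 min, then superfused with NaHBS at 37 °C with agonist for 1 min. Single-cell 340/380 nm ratio; mean ± SD, ≥50 cells.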

P2Y purinoceptor 2 = P2Y purinoceptor 2 (Rattus norvegicus, UniProt P41232); assay: Activity against rat P2Y2-GFP transfected in HEK293 cells by intracellular calcium increase; method in brief: as §1
Sequence of P2Y purinoceptor 2 (P41232 whole entry): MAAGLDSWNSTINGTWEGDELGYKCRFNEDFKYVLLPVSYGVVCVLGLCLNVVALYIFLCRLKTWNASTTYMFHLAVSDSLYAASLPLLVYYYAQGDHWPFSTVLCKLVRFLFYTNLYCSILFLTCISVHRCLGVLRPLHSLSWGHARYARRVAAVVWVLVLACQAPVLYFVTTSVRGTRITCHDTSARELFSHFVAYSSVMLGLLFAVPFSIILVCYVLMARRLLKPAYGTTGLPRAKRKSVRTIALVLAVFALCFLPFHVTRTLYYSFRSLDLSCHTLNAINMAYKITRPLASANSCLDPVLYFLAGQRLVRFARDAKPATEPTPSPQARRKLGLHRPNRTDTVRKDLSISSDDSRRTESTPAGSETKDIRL

P2Y purinoceptor 1 [2] = molecular target: P2Y purinoceptor 1 (Homo sapiens, UniProt P47900); assay: Activity against human P2Y1-GFP expressed in 1321N1 cells by intracellular calcium increase
Sequence of P2Y purinoceptor 1 (Homo sapiens, UniProt P47900) (P47900 whole entry, the tested form may be a part): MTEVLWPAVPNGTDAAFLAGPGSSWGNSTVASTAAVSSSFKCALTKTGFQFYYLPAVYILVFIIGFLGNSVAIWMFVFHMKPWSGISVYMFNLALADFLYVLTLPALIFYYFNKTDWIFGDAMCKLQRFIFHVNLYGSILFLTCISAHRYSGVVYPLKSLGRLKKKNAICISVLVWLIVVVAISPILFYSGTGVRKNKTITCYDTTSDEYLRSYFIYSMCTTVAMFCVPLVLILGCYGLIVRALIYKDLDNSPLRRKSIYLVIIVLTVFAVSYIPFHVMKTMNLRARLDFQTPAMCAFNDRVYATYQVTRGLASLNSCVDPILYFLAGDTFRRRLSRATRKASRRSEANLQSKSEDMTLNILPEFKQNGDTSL
Method in brief: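 hP2Y1-GFP (C-terminal tag) stably transfected into 1321N1 cells, which lack endogenous P2Y receptors; selected with 1 mg/mL G418. Cells grown in DMEM with 5% FCS under 10% CO2 at 37 °C on PLL-coated coverslips. Loaded with 2 µM Fura-2/AM for 30 min in NaHBS pH 7.4, then superfused at 37 °C with agonist for 1 min. Read-out is single-cell 340/380 nm fluorescence ratio; mean ± SD from ≥50 cells.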

Sequence of P2Y purinoceptor 1 (Rattus norvegicus, UniProt P49651) (P49651 whole entry, the tested form may be a part): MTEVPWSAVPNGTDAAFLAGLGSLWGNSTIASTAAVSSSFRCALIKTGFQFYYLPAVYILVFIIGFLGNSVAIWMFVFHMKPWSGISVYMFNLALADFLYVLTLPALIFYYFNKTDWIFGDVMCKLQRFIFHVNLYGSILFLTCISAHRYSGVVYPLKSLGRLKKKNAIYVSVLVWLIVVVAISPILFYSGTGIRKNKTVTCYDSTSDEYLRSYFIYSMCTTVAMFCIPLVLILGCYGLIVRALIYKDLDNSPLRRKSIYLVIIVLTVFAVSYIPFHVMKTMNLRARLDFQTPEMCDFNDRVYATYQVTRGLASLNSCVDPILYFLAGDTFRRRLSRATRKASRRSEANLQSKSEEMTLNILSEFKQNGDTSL

| EC50 (P2Y purinoceptor 1 [1]) [nM] | SMILES | further results |
| --- | --- | --- |
| 63 | BP(=O)(OP(=O)(O)OP(=O)(O)OC[C@H]1O[C@@H](n2cnc3c(N)ncnc32)[C@H](O)[C@@H]1O)OP(=O)(O)OP(=O)(O)OC[C@H]1O[C@@H](n2cnc3c(N)ncnc32)[C@H](O)[C@@H]1O.CCCCN(CCCC)CCCC.CCCCN(CCCC)CCCC.CCCCN(CCCC)CCCC.CCCCN(CCCC)CCCC.CCCCN(CCCC)CCCC |  |
|  | O=c1ccn([C@@H]2O[C@H](COP(=O)(O)OP(=O)(O)OP(=O)(O)O)[C@@H](O)[C@H]2O)c(=O)[nH]1 [URIDINE TRIPHOSPHATE] | EC50 (P2Y purinoceptor 2; read-out: EC50): 130 nM |
| 900 | BP(=O)(OP(=O)(O)OC[C@H]1O[C@@H](n2cnc3c(N)ncnc32)[C@H](O)[C@@H]1O)OP(=O)(O)OC[C@H]1O[C@@H](n2cnc3c(N)ncnc32)[C@H](O)[C@@H]1O.CCCCN(CCCC)CCCC.CCCCN(CCCC)CCCC.CCCCN(CCCC)CCCC |  |
| 60 | Nc1ncnc2c1ncn2[C@@H]1O[C@H](COP(=O)(O)OP(=O)(O)OP(=O)(O)OC[C@H]2O[C@@H](n3cnc4c(N)ncnc43)[C@H](O)[C@@H]2O)[C@@H](O)[C@H]1O |  |
| ≥ 5000 | Nc1ncnc2c1ncn2[C@@H]1O[C@H](COP(=O)(O)OP(=O)(O)OP(=O)(O)OP(=O)(O)OP(=O)(O)OC[C@H]2O[C@@H](n3cnc4c(N)ncnc43)[C@H](O)[C@@H]2O)[C@@H](O)[C@H]1O |  |
|  | BP(=O)(OP(=O)(O)OC[C@H]1O[C@@H](n2ccc(=O)[nH]c2=O)[C@H](O)[C@@H]1O)OP(=O)(O)OC[C@H]1O[C@@H](n2ccc(=O)[nH]c2=O)[C@H](O)[C@@H]1O.CCCCN(CCCC)CCCC.CCCCN(CCCC)CCCC.CCCCN(CCCC)CCCC | EC50 (P2Y purinoceptor 1 [2]): 800 nM; EC50 (P2Y purinoceptor 2; hek293): Not Active |
|  | BP(=O)(OP(=O)(O)OP(=O)(O)OC[C@H]1O[C@@H](n2ccc(=O)[nH]c2=O)[C@H](O)[C@@H]1O)OP(=O)(O)OP(=O)(O)OC[C@H]1O[C@@H](n2ccc(=O)[nH]c2=O)[C@H](O)[C@@H]1O.CCCCN(CCCC)CCCC.CCCCN(CCCC)CCCC.CCCCN(CCCC)CCCC.CCCCN(CCCC)CCCC.CCCCN(CCCC)CCCC | EC50 (P2Y purinoceptor 1 [2]): 800 nM; EC50 (P2Y purinoceptor 2; read-out: EC50): > 7000 nM |
| 100 | CSc1nc(N)c2ncn([C@@H]3O[C@H](COP(=O)(O)OP(=O)(O)O)[C@@H](O)[C@H]3O)c2n1 |  |
